Two compounds from ChEMBL document CHEMBL4351001, “2-Aminoimidazole-based antagonists of the 5-HT6 receptor - A new concept in aminergic GPCR ligand design” (Eur J Med Chem, 2019) can be followed below.

One data set concerns the target hERG (KCNH2) (Homo sapiens, UniProt Q12809). As to the kind of experiment: Displacement of [3H] dofetilide from human recombinant ERG at 10^-6 M measured after 60 mins by scintillation counting method relative to control. The settings on record: probe [3H]dofetilide. On the technique in general: Displacement assays read how much labelled ligand stays bound in the presence of the test substance.

Data set [1] can be described thus: Solubility of compound in water. Format: physicochemical. The settings on record: water; read-out: solubility.
A further data set deals with Rattus norvegicus. As to the kind of experiment: Reversal of scopolamine induced cognitive impairment impairment in Sprague-Dawley rat at 1 mg/kg, po pre treated for 2 hrs followed by scopolamine addition further treated for 30 mins and measured after 1 hr by novel object recognition test. Format: functional, organism-based. The essentials:
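Male Sprague–Dawley rats (~250 g); open-field habituation 5 min 24 h before test. Compounds p.o. 120 min and scopolamine 1.25 mg/kg i.p. 30 min before 3-min familiarization trial; 3-min recognition trial 1 h later. Exploration video-tracked; discrimination index computed; one-way ANOVA with Newman–Keuls; n = 9–10 per group; mean ± SEM.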

The nature of data set [2]: in vitro. The settings on record: rat, microsomes.
The nature of data set [3]: in vitro. The settings on record: rat, microsomes. The source holds these as a separate data set.

Molecules are shown by their SMILES. Calls of active or inactive are those of the source. No cut-off for these calls is given here.

hERG (KCNH2), sequence (Q12809 whole entry): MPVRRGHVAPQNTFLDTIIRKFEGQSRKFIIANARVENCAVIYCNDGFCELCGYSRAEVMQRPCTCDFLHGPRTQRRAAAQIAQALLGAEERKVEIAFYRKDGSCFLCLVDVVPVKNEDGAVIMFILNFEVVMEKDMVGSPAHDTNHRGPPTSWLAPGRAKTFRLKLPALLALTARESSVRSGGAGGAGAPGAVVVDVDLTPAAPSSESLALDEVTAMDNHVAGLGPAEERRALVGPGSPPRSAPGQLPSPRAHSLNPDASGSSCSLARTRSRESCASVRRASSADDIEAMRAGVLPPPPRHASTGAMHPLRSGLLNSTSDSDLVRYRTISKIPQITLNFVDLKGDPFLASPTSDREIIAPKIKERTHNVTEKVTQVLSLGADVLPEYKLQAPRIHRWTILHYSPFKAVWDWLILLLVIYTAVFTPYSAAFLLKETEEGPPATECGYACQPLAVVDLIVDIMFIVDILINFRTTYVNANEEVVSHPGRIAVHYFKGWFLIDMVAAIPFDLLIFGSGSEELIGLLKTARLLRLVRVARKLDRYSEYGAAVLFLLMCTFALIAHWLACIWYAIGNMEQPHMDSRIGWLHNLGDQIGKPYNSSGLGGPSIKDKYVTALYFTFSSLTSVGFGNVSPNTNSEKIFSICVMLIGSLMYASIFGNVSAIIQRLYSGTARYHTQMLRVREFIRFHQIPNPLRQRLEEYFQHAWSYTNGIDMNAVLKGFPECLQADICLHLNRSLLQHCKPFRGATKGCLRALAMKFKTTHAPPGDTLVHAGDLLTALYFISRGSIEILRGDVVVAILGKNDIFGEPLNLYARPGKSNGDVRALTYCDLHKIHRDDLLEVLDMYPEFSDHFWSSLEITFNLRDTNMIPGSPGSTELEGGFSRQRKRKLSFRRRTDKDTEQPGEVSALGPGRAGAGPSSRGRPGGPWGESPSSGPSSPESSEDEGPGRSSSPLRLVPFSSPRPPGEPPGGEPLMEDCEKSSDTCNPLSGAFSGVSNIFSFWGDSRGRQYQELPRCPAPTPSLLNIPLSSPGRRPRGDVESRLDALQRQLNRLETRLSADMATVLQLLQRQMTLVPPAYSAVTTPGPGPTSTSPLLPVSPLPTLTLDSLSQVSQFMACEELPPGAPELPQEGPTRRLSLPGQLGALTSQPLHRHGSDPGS

Regarding `CC(=O)Nc1nc(C)c(-c2cn(S(=O)(=O)c3ccccc3)c3ccccc23)[nH]1.Cl`, the inhibition – broadly, the drop in the measured response relative to a control, in per cent – at 1 h, 1 µM on hERG (KCNH2) stood at 2.4%. Besides, the solubility – broadly, the concentration that dissolves in the medium under given conditions – in data set [1] fell in the range of 100 to 10000 µg/mL.

For `COc1cc2c(cc1OC)C(=O)C(CC1CCN(Cc3ccccc3)CC1)C2` (stereo not given) [DONEPEZIL], the result with Rattus norvegicus was Active. For the same compound, the half-life (usually how long it takes for the measured level to halve) in the data set “in vitro [2]” amounted to 1.32 h. In the data set “in vitro [3]”, the microsomal CLint (as a rule, the capacity of the preparation to metabolise the compound, expressed as a volume cleared per time) is 17.6 µL/min/mg.
